Data on 16 compounds can be found in ChEMBL document CHEMBL4177554, “Ester-to-amide rearrangement of ethanolamine-derived prodrugs of sobetirome with increased blood-brain barrier penetration” (Bioorg Med Chem, 2017).

Data set [1] in a line: Ratio of drug level in C57Bl/6 mouse brain to serum assessed as sobetirome level at 1.5 umol/kg, ip after 1 hr by LC-MS/MS analysis. The data set is classed as ADME, organism-based. An outline of the steps:
(§1)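 Single i.p. dose of 1.5 μmol/kg in 50% DMSO/saline to male C57Bl/6 mice (8–10 wk), n = 3. Agents were given as amide-rearranged isomers where rearrangement occurs. Whole brain and blood were taken at 1 h. Sobetirome was measured by LC-MS/MS with d6-sobetirome internal standard, and the brain/serum ratio was calculated. Values are mean with SEM.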

The nature of data set [2]: Prodrug activation in C57Bl/6 mouse brain assessed as sobetirome level at 1.5 umol/kg, ip after 1 hr by LC-MS/MS analysis. The data set is classed as organism-based. To be noted: in vivo. An outline of the steps: as §1
Data set [3] is described as follows: AUC (0 to t) in C57Bl/6 mouse heart assessed as sobetirome level at 1.5 umol/kg, ip by LC-MS/MS analysis. The data set is classed as ADME, organism-based. The following applies: in vivo. An outline of the steps:
(§2)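 Male C57Bl/6 mice (8–10 wk) given a single i.p. dose of 1.5 μmol/kg in 50% DMSO/saline. Three mice per time point were killed at 0.25, 0.5, 1, 2, 4 and 8 h. Brain, liver, heart and kidney were homogenized with d6-sobetirome internal standard and acetonitrile-extracted, as was serum. Sobetirome was quantified by negative-ESI LC-MS/MS on C18. AUC0→t was computed over 8 h.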

The nature of data set [4]: AUC (0 to t) in C57Bl/6 mouse kidney assessed as sobetirome level at 1.5 umol/kg, ip by LC-MS/MS analysis. It is filed as ADME, organism-based. The following applies: in vivo. An outline of the steps:
as §2

Data set [5] relates to Mus musculus. In words: Oral bioavailability in C57Bl/6 mouse at 30.5 umol/kg administered via oral gavage by LC-MS/MS analysis. To be noted: in vivo.
Data set [6] relates to Mus musculus. Kind of data set: Upregulation of Hr expression levels in ip dosed mouse brain for 7 days measured after 2 hrs post last dose by […] green dye-based qPCR analysis. It is filed as functional. An outline of the steps:
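Mice, n = 3 per dose, received six i.p. doses in 1:1 saline/DMSO. Brains were collected 2 h post-injection. RNA was extracted with Trizol and a column kit with DNase treatment, and cDNA was diluted two-fold. Hairless was measured by qPCR, normalized to GAPDH, by comparative CT. ED50 ± SEM came from a sigmoidal dose–response fit. Run in triplicate.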
Background: Quantitative PCR measures a nucleic acid by following its amplification.

Data set [7] in a line: AUC (0 to t) in C57Bl/6 mouse serum assessed as sobetirome level at 1.5 umol/kg, ip by LC-MS/MS analysis. It is filed as ADME, organism-based. To be noted: in vivo. An outline of the steps: as §2
A short description of data set [8]: Ratio of AUC (0 to t) in C57Bl/6 mouse brain to serum at 1.5 umol/kg, ip by LC-MS/MS analysis. The data set is classed as ADME, organism-based. The following applies: read-out: Ratio AUC. An outline of the steps:
as §2

The nature of data set [9]: Elimination half life in C57Bl/6 mouse at 3.05 umol/kg, iv by LC-MS/MS analysis. The data set is classed as ADME, organism-based. The following applies: in vivo, read-out: beta t1/2 (converted). An outline of the steps:
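C57Bl/6 mice, n = 3 per cohort, dosed i.v. by tail vein at 3.05 μmol/kg or by oral gavage at 30.5 μmol/kg in 50% DMSO/saline. Serial serum samples were taken (i.v.: 5 min–8 h; p.o.: 10 min–8 h). Prodrug and sobetirome were quantified by LC-MS/MS. %F = (AUCp.o./AUCi.v.)·(dosei.v./dosep.o.)·100. t½ came from the log-concentration slope of the last five i.v. time points.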

Data set [10] in a line: AUC (0 to t) in C57Bl/6 mouse liver assessed as sobetirome level at 1.5 umol/kg, ip by LC-MS/MS analysis. The data set is classed as ADME, organism-based. The following applies: in vivo. An outline of the steps:
as §2

A short description of data set [11]: AUC (0 to t) in C57Bl/6 mouse brain assessed as sobetirome level at 1.5 umol/kg, ip by LC-MS/MS analysis. The data set is classed as ADME, organism-based. The following applies: in vivo. An outline of the steps:
as §2

Data set [12] deals with Mus musculus. In words: Total oral bioavailability in C57Bl/6 mouse assessed as sobetirome level at 30.5 umol/kg administered via oral gavage by LC-MS/MS analysis. To be noted: in vivo.
Data set [13] in a line: AUC (0 to t) in C57Bl/6 mouse liver at 1.5 umol/kg, ip by LC-MS/MS analysis. The data set is classed as ADME, organism-based. The following applies: in vivo. An outline of the steps:
as §2

Data set [14] in a line: AUC (0 to t) in C57Bl/6 mouse kidney at 1.5 umol/kg, ip by LC-MS/MS analysis. The data set is classed as ADME, organism-based. The following applies: in vivo. An outline of the steps: as §2
The nature of data set [15]: AUC (0 to t) in C57Bl/6 mouse brain at 1.5 umol/kg, ip by LC-MS/MS analysis. The data set is classed as ADME, organism-based. The following applies: in vivo. An outline of the steps:
as §2

A short description of data set [16]: Drug uptake in C57Bl/6 mouse brain at 1.5 umol/kg, ip after 1 hr by LC-MS/MS analysis. The data set is classed as ADME, organism-based. The following applies: read-out: Drug uptake. An outline of the steps:
as §1

Data set [17] can be described thus: AUC (0 to t) in C57Bl/6 mouse heart at 1.5 umol/kg, ip by LC-MS/MS analysis. It is filed as ADME, organism-based. The following applies: in vivo. An outline of the steps: as §2
Data set [18] can be described thus: AUC (0 to t) in C57Bl/6 mouse serum at 1.5 umol/kg, ip by LC-MS/MS analysis. It is filed as ADME, organism-based. The following applies: in vivo. An outline of the steps:
as §2

The nature of data set [19]: Ratio of drug level in C57Bl/6 mouse brain to serum at 1.5 umol/kg, ip after 1 hr by LC-MS/MS analysis. It is filed as ADME, organism-based. An outline of the steps: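 Male C57Bl/6 mice, 8–10 weeks old, given one i.p. dose of 1.5 μmol/kg in 50% DMSO/saline. Whole brain and blood taken 1 h later; serum obtained from blood clotted on ice ≥30 min and spun at 7,500 × g for 15 min. d6-sobetirome internal standard added, acetonitrile extraction, sobetirome quantified by negative-ESI LC-MS/MS. Mean of n = 3 mice, SEM.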

As for `Cc1cc(OCC(=O)O[C@H](C)CN)cc(C)c1Cc1ccc(O)c(C(C)C)c1`, the Ratio in [1] is 0.19. In [2], the Activity turned out to be 8.12 ng/g.

As for `Cc1cc(OCC(=O)OC(C)CN)cc(C)c1Cc1ccc(O)c(C(C)C)c1` (configuration not stated), the Ratio in data set [1] came to 0.21. In addition, the Activity in data set [2] was 5.92 ng/g.

Turning to `Cc1cc(OCC(=O)NC[C@H](C)O)cc(C)c1Cc1ccc(O)c(C(C)C)c1`, in data set [2], the Drug metabolism entry is reported as “Metabolite_Detected”.

In the case of `CNCC(OC(=O)COc1cc(C)c(Cc2ccc(O)c(C(C)C)c2)c(C)c1)C(C)C` (configuration not stated), the Ratio in data set [1] came out at 0.024. Moreover, the Activity in [2] was 1.79 ng/g.

`Cc1cc(OCC(=O)O[C@@H](C)CN)cc(C)c1Cc1ccc(O)c(C(C)C)c1`: the AUCt came out at 57.2 ng·h/g in [3]; 283.8 ng·h/g in [4]; 136.5 ng·h/g in data set [7]; 1017 ng·h/g in [10]; 17.2 ng·h/g in data set [11]. Moreover, the F with Mus musculus [5] was determined as 36%; in the data set with Mus musculus [12] it was 56%. For the same compound, the Ratio in [1] was 0.47. For the same compound, the values for the Activity entry (in the data set on Mus musculus [6]; in data set [2]) were “Dose-dependent effect” and 8.26 ng/g, respectively. For the same compound, the ED50 (in general, the dose at which the effect has come halfway, by size or by number of responders) in the data set on Mus musculus [6] stood at 1 µmol/kg. In addition, in [8], the Kp came to 0.13. In data set [9], the half-life is 6.96 h.

Turning to `Cc1cc(OCC(=O)OCCN)cc(C)c1Cc1ccc(O)c(C(C)C)c1`, the Ratio in data set [1] is 0.066. The Activity in data set [2] was 4.92 ng/g.

Turning to `Cc1cc(OCC(=O)OC(C)(C)CN)cc(C)c1Cc1ccc(O)c(C(C)C)c1`, the Ratio in data set [1] was 1.22. In addition, the Activity in data set [2] amounted to 0.4 ng/g.

Take `CNCCOC(=O)COc1cc(C)c(Cc2ccc(O)c(C(C)C)c2)c(C)c1`: in [1], the Ratio came out at 0.21. In [2], the Activity turned out to be 6.33 ng/g.

As to `Cc1cc(OCC(=O)OC(CN)C(F)(F)F)cc(C)c1Cc1ccc(O)c(C(C)C)c1` (configuration not stated), in data set [1], the Ratio amounted to 0.2. Also, in data set [2], the Activity was determined as 5.23 ng/g.

With `Cc1cc(OCC(=O)OC2(C(F)(F)F)CNC2)cc(C)c1Cc1ccc(O)c(C(C)C)c1`, the Ratio in data set [1] was found to be 0.13. In [2], the Activity came out at 5.14 ng/g.

On to `Cc1cc(OCC(=O)O)cc(C)c1Cc1ccc(O)c(C(C)C)c1` [SOBETIROME], for which the AUCt in [13] was found to be 2235 ng·h/g; in [14], 686.8 ng·h/g; in data set [15], 9.9 ng·h/g; in data set [17] it was 180.3 ng·h/g; in data set [18], 472.6 ng·h/g. In the data set with Mus musculus [5], this compound showed an F of 92%. For the same compound, the Activity entry with Mus musculus [6] is “Dose-dependent effect”. In the data set with Mus musculus [6], it took a dose of 1.8 µmol/kg to reach the 50% effect level (ED50). Moreover, the concentration at 1 h in data set [16] was found to be 2.32 ng/g. Moreover, the Kp in [8] amounted to 0.02. In addition, the half-life in data set [9] was 7.12 h. In [19], the Kp at 1 h came to 0.037.

As to `Cc1cc(OCC(=O)OC(C)CCN)cc(C)c1Cc1ccc(O)c(C(C)C)c1` (configuration not stated), the Ratio in data set [1] is recorded as 0.33. In addition, the Activity in data set [2] is 4.46 ng/g.

On to `Cc1cc(OCC(=O)OC(C)CNC(C)C)cc(C)c1Cc1ccc(O)c(C(C)C)c1` (configuration not stated), for which the Ratio in data set [1] was 0.23. In data set [2], the Activity amounted to 0.48 ng/g.

As to `CCC(CN)OC(=O)COc1cc(C)c(Cc2ccc(O)c(C(C)C)c2)c(C)c1` (configuration not stated), in data set [1], the Ratio is reported as 0.41. Further, the Activity in data set [2] was 4.26 ng/g.

For `Cc1cc(OCC(=O)OC(CN)C(C)C)cc(C)c1Cc1ccc(O)c(C(C)C)c1` (configuration not stated), in data set [1], the Ratio came out at 0.045. Also, the Activity in data set [2] stood at 3.38 ng/g.

For `CNCC(C)OC(=O)COc1cc(C)c(Cc2ccc(O)c(C(C)C)c2)c(C)c1` (configuration not stated), the Ratio in data set [1] is 0.23. The Activity in data set [2] came to 5.12 ng/g.
